Screening results from PubChem BioAssay.
Only some compounds are listed: those with a hit (about 9.8% of all), similar ones and a draw of the others.
m-calpain inh = inhibitors of pig calpain II, primary screen, biochemical, fluorogenic peptide substrate, 1536-well; 220,000 tested, 0.37% active; inhibition, % at 16 µM; AID 1236, 2008; purified calpain II, 30 min;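 active = inhibition above about 50%, limit read from the data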
Rad51 HR inh = human RAD51 strand exchange inhibitors, primary screen, biochemical, fluorescence | AID 1385, 2008 | 200,000 tested, 0.085% active | inhibition, % at 10 µM | DNA repair protein RAD51 homolog 1 (Homo sapiens), Q06609 | hRad51 DNA strand exchange, fluorescence dequenching;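 active = inhibition above 40% at the single screening dose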;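 note: 0% = DMSO control wells and 100% = blanks with heterologous ssDNA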
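material = hRad51 filaments on single-stranded DNA | timing = filaments 15 min 37 °C, then compound 30 min | signal = FRET fluorescence dequenching, excitation 485 nm, emission 520 nm | benchmarks = control wells and blank wells on each plate | evaluation = percent inhibition relative to plate controls and blanks | compound = 10 µM final, single point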
PMI act = activators of human PMI, primary screen, biochemical, fluorescence intensity, near-Km mannose 6-phosphate | Mannose-6-phosphate isomerase (Homo sapiens), P34949 | purified human PMI, coupled resazurin fluorescence, 20 min; hits give high values; 1 = vehicle control, 0 substrate-free wells | activation factor at 20 µM | 190,000 tested, 0.005% active;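 active = activation factor of 2 or more at 20 µM, relative to plate controls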
Target sequence (P34949 whole entry, looked up): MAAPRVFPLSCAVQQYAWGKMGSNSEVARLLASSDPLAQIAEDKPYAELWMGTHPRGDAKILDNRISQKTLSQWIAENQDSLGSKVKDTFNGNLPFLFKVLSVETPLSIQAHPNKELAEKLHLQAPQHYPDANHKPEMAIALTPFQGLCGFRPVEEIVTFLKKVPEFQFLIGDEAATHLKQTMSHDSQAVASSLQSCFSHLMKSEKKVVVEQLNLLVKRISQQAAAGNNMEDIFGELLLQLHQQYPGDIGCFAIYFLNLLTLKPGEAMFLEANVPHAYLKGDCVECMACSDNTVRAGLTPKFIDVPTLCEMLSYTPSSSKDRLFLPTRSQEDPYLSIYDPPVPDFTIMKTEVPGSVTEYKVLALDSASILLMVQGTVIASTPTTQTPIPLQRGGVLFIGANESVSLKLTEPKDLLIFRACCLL
WT yeast gro inh = growth inhibition of WT strain, primary screen, mitochondrial fusion inhibitor project, WT and mutant strains, chemical genetic; inhibition, % at 10 µM; mitochondrial fusion phenotypic screen; 190,000 tested, 2.1% active; AID 1362, 2008; in the data active = inhibition above about 58%; tested in S. cerevisiae
Lmaj promast = Leishmania major promastigote growth inhibition, primary screen | Leishmania major promastigotes, resazurin fluorescence viability | inhibition, % at 10 µM | 200,000 tested, 9% active; in the data active = inhibition above about 50%;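 note: promastigotes grown with compound for 44 hours at 28 °C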
PMI act hi M6P = human PMI activators, high substrate, primary screen, biochemical, fluorescence intensity, near-saturating mannose 6-phosphate | coupled PMI enzyme assay, resazurin fluorescence, 20 min; hits give high values; 1 = untreated enzyme, 0 = substrate-free blank | AID 1216, 2008 | activation factor at 20 µM | Mannose-6-phosphate isomerase (Homo sapiens), P34949 | 190,000 tested, 0.34% active;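 active = activation factor of 2 or more at 20 µM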
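Material: human phosphomannose isomerase with PGI, G6PDH, diaphorase coupling enzymes. Quantity: 15 ng/mL PMI. Medium: HEPES pH 7.4 buffer with MgCl2 and Tween-20. Reagent: Near-saturating mannose-6-phosphate, 1.0 mM. Compound: 20 µM single dose. Times: enzyme reaction with compound 20 min at room temperature. Detection: resorufin fluorescence at Ex 544/Em 590 nm.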
* marks the source's active call; other numbers are inactive results; · = no result shown.

SMILES | m-calpain inh | Rad51 HR inh | PMI act | WT yeast gro inh | Lmaj promast | PMI act hi M6P
O=C1NC(=S)S/C1=C\c1ccc(SCc2ccccc2)o1 | 39 | -26 | 0.2 | 83* | 1 | 0.3
C=CCON1C(=O)C(=O)N(OCC=C)[C@H]2CCCC[C@H]21 | 1 | · | · | · | · | ·
N#Cc1ccc(-c2cn(-c3ccccc3)c3[n+]2CCCS3)cc1 | -31 | 0 | 1 | -6 | -6 | 1
O=C(C1CCN(c2ccc(N3CCOCC3)nn2)CC1)N1CCN(c2ccc(F)cc2)CC1 | · | -11 | 0.9 | -9 | 97* | 0.8
CN(c1ccc(F)cc1)S(=O)(=O)c1ccc(Cl)c(C(=O)Nc2ccc3c(c2)CCC3)c1 | 12 | 0 | 0.9 | -1 | 4 | 1
Cc1ccc(NC(=O)c2ccc(NCCN)c([N+](=O)[O-])c2)cc1Cl | -5 | 4 | 0.9 | -8 | 100* | 1
N/C(=N\OC(=O)c1csnn1)c1ccc(C(F)(F)F)cc1 | -21 | 12 | · | · | · | ·
O=C(CSc1nc(-c2ccccc2)c(-c2ccccc2)[nH]1)Nc1nccs1 | 25 | -8 | 0.9 | 43 | 98* | 0.9
CCn1c(=O)c(C(=O)CN2CCN(S(=O)(=O)c3cc(C)ccc3C)CC2)c(N)n(Cc2ccccc2)c1=O | -29 | 12 | 1 | 28 | 65* | 0.9
Cc1cc(C)c(C(=O)COC(=O)CCNS(=O)(=O)c2c(Cl)cccc2Cl)cc1C | 51* | -3 | 1 | 37 | 74* | 0.9
CCc1nc(SCc2cccnc2)c2c(=O)n(C)c(=O)n(C)c2n1 | -10 | -3 | 0.9 | -11 | 26 | 0.9
O=C(COC(=O)CCCOc1ccc(Cl)cc1Cl)Nc1cccc(Cl)c1 | 21 | -28 | 0.9 | 70* | -2 | 0.9
CCOC(=O)C1=C(C)N(C)C(=S)NC1c1ccc(Cl)cc1Cl (centres undefined) | 4 | 9 | 0.9 | 35 | 9 | 0.8
O=C(Nc1ccccc1)Nc1ccccc1-n1ccnc1 | 21 | -4 | 1 | 3 | 80* | 1
COC(=O)C(Nc1ccccc1Cl)(c1cc(C)c(O)c(C)c1)C(F)(F)F (centres undefined) | 52* | -4 | 0.8 | 90* | 25 | 0.9
COc1cccc(-c2cc(C(=O)Nc3cnn(Cc4ccc(F)cc4)c3)no2)c1 | -22 | -5 | 1 | -20 | 0 | 1.1
N#C/C(=C\c1ccncc1)c1nc2c(s1)CCCC2 | -319 | 1 | 0.9 | 8 | 58* | 0.9
Cc1c(NC(=O)c2ccc(-c3cccc([N+](=O)[O-])c3)o2)c(=O)n(-c2ccccc2)n1C | 2 | -1 | · | 5 | -4 | ·
COc1cc(C)c(NC(=S)NCCCN2CCOCC2)cc1OC | 3 | 5 | 0.9 | -4 | -1 | 0.9
Cc1ccc(-c2nc(-c3ccccn3)sc2CC(=O)O)cc1 | -17 | 47* | · | · | · | ·
CCOC(=O)C1=C(O)/C(=C/c2ccccn2)SC1=Nc1ccc(Cl)cc1 | -17 | 16 | 0.7 | 21 | 65* | 1
CCOC(=O)Nc1sc(C)nc1-c1ccccc1 | 2 | 3 | 1.1 | -7 | 0 | 1.1
CCN1C(=O)/C(=C\c2nc3ccccc3c(=O)n2-c2ccccc2)c2ccccc21 | -14 | · | 0.9 | 5 | 77* | 1.1
CN(CC1COc2ccccc2O1)C(=S)Nc1ccccc1 (centres undefined) | · | -6 | · | · | 9 | ·
O=C(Nc1cccnc1)c1cc(F)cc(F)c1 | 17 | 12 | 1.1 | -13 | 2 | 1.1
SMILES | m-calpain inh | Rad51 HR inh | PMI act | WT yeast gro inh | Lmaj promast | PMI act hi M6P
O=C(CCN1CCCCC1)N/N=C/c1c[nH]c2ccccc12 | -20 | 8 | · | · | · | ·
Fc1cccc2sc(Nc3nnc(-c4ccccc4)o3)nc12 | -20 | 6 | 1 | 5 | 83* | 1
Cc1ccc2c(CSc3nnc(C4CC4)n3N)cc(=O)oc2c1 | -57 | 1 | 1.1 | 11 | 14 | 1.1
c1ccc2c(c1)oc1c(NCCCn3ccnc3)ncnc12 | 2 | -2 | 1.1 | 0 | 94* | 1.2
O=C(NNC(=O)C1CCC(C(=O)NNC(=O)c2cccs2)CC1)c1cccs1 (centres undefined) | -25 | 4 | 1 | -15 | -3 | 1
CCn1c(SCC(=O)c2ccc(NC(C)=O)c(OC)c2)nnc1-c1ccc(NS(C)(=O)=O)cc1 | 1 | 3 | 0.9 | -8 | 64* | 1
CCN(CC(=O)NC(c1ccccc1)c1ccccc1)Cc1nc2ccccc2c(=O)[nH]1 | -54 | 0 | 1.1 | -4 | 54* | 1
COc1ccc(N(CC(=O)NCCC2=CCCCC2)S(=O)(=O)c2ccccc2)cc1OC | -6 | -5 | 1 | -6 | 73* | 1
Cn1c(N)c(C(=O)COC(=O)/C=C/c2ccc(S(=O)(=O)N3CCOCC3)cc2)c(=O)n(C)c1=O | 20 | 12 | · | · | · | ·
CN(CCN1CCOCC1)Cc1nc(-c2ccccc2)no1 | 7 | 1 | 0.9 | -3 | 90* | 0.9
C=CCNc1nc(Cl)nc(Nc2ccc([N+](=O)[O-])cc2)n1 | -9 | · | 1.1 | 3 | -1 | 1
S=C(NCc1ccco1)N1CCN(C/C=C/c2ccccc2)CC1 | 8 | 7 | 1 | 8 | 77* | 0.9
O=C(O)C1CCC(CNCc2ccccc2Cl)CC1 (centres undefined) | -12 | 0 | 0.9 | -27 | -11 | 0.9
c1ccc(COc2ccc(OCCCn3cncn3)cc2)cc1 | 4 | -4 | 0.9 | 4 | -6 | 1
Cn1c(=O)oc2cc(S(=O)(=O)Nc3ccc4c(c3)OCCO4)ccc21 | -27 | -33 | 1 | -3 | 63* | 1
CCOC(=O)N1CCC(NS(=O)(=O)c2ccc3c(c2)OCC(=O)N3)CC1 | -18 | -3 | 1 | 2 | -7 | 1
COC(=O)[C@@]1(Cc2ccc(F)cc2)[C@H]2c3cc(C(=O)N(C)C)n(Cc4ccccc4)c3C[C@H]2CN1C(=O)c1ccccc1 | -76 | -6 | 0.9 | 48 | 39 | 0.8
NC(=S)N=Nc1c(O)n(Cc2ccccc2)c2ccccc12 | -9 | 0 | 1 | -6 | -6 | 1.1
COc1cc(CN2CCNC(=O)C2CC(=O)N(C)Cc2ncc[nH]2)cc(OC)c1 (centres undefined) | -39 | -36 | · | 1 | 0 | ·
CC(=O)N(Cc1cccnc1)c1cccc(-c2nc3ccccc3s2)c1 | 16 | 5 | 1 | 23 | 100* | 1.1
